In ChEMBL document CHEMBL1221375, “Structure-activity relationship study of glaziovianin A against cell cycle progression and spindle formation of HeLa S3 cells” (Bioorg Med Chem Lett, 2010):
Calls of active or inactive are those of the source. The rule behind the calls is not given here.

What was measured:
[1] = Cytotoxicity against human HeLaS3 cells after 48 hrs by […] assay relative to glaziovianin A; type: functional, HeLa S3
[2] = Cytotoxicity against human HeLaS3 cells after 48 hrs by […] assay; type: functional, cell-based; conditions: HeLa S3, 48 h
Procedure, shortened: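 HeLa S₃ cells seeded at 3 × 10³ cells/well and incubated overnight, then exposed to a range of compound concentrations for 48 h. WST-8 reagent added for 2 h and absorbance read at 450 nm. Viability (% control) = (sample absorbance − blank) / (0 µM well absorbance) × 100.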

[3] = Cell cycle arrest in human HeLaS3 cells assessed as abnormal spindle structures with unaligned chromosomes at 1 uM after 18 hrs; type: functional, cell-based; conditions: HeLa S3
Procedure, shortened: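 HeLa S₃ cells given 1 µM compound or DMSO for 18 h. Microtubules immunostained with anti-α-tubulin antibody (DM1A) and chromosomes stained with Hoechst 33258. Spindle structures and chromosome alignment assessed by fluorescence microscopy.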

[4] = Cell cycle arrest in human HeLaS3 cells assessed as accumulation at M phase at 1 uM after 18 hrs by flow cytometry; type: functional, cell-based; conditions: HeLa S3
Procedure, shortened: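 HeLa S3 cells exposed 18 h to 1 μM compound, DMSO as vehicle control. Cells then fixed in cold (−20 °C) 70% EtOH (v/v), stained with propidium iodide. DNA content distribution obtained from total fluorescence intensities by quantitative flow cytometry.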

## COc1cc2occ(-c3cc(OC)c(OC)c(OC)c3OC)c(=O)c2cc1OC
[1]
  Ratio: 0.027
[2]
  IC50: 22 µM

## COc1cc(-c2coc3cc(OC)c(OC)c(OC)c3c2=O)c(OC)c2c1OCO2
[2]
  IC50: > 100 µM

## COc1cc2c(=O)c(-c3cc(OC)c4c(c3OC)OCO4)coc2cc1OC1CCCCO1 (stereo not drawn)
[2]
  IC50: > 100 µM

## COc1cc2c(=O)c(-c3cc(OC)c4c(c3OC)OCO4)coc2cc1OCc1ccccc1
[1]
  Ratio: 0.79
[2]
  IC50: 0.75 µM

## COc1cc2c(=O)c(-c3cc(OC)c4c(c3OC)OCO4)coc2cc1O
[2]
  IC50: > 100 µM

## COc1cc2occ(-c3cc(OC)c4c(c3OC)OC(C)(C)O4)c(=O)c2cc1OC
[2]
  IC50: > 100 µM

## C#CCOc1cc2occ(-c3cc(OC)c4c(c3OC)OCO4)c(=O)c2cc1OC
[1]
  Ratio: 0.8
[2]
  IC50: 0.74 µM

## C=CCOc1cc2occ(-c3cc(OC)c4c(c3OC)OCO4)c(=O)c2cc1OC
[1]
  Ratio: 3.1
[3]
  Activity: Active
[2]
  IC50: 0.19 µM
[4]
  Activity: Active

## COc1cc2occ(-c3ccc4c(c3)OCO4)c(=O)c2cc1OC
[1]
  Ratio: 0.01
[2]
  IC50: 56.2 µM

## COc1cc2occ(-c3cc(OC)c4c(c3OC)OCO4)c(=O)c2cc1OC [GLAZIOVIANIN A]
[2]
  IC50: 0.59 µM
[4]
  Activity: Active
